The text below walks through data of PMC4172508 (Bioorganic & medicinal chemistry, 2014).

For data set [1], the system named is H1299 cells. As to the kind of experiment: Cell viability, sulforhodamine B assay. The format is cell-based. The note with it: H1299, 3 days after treatment. In a few lines: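 Sulforhodamine B assay on the lung cancer line. Cells were exposed to a range of test compound concentrations, and viability was read 3 days after treatment. DMSO-treated control cells were set to 100. Values are mean ± SD of quadruplicate wells.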
On the technique in general: In SRB staining, fixed cells bind dye roughly in proportion to their protein.

Data set [2] in a line: Stability of powder during storage. The format is physicochemical. The note with it: for stability of powder (remaining): 37°C; for time powder stable without detectable changes: non-evacuated container. In a few lines: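 Powdered test compounds were stored at 4°C, room temperature (21°C) or 37°C. Aliquots were taken at time points and kept at −20°C. Each was dissolved in DMSO, diluted with 9 volumes of acetonitrile and analysed by C18 HPLC (acetonitrile/water gradient with 0.2% formic acid, UV 280 nm).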

A short description of data set [3]: Stability of stock solution. The format is physicochemical. The following applies: Solutol HS15 and ethyl alcohol. A digest of the protocol: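 Stock solution: 70 mg prodrug or 60 mg parent drug per ml of 75% (w/v) Solutol HS15 in ethanol (about 20% v/v ethanol). It was stored in capped brown glass tubes at room temperature or 4°C. At intervals, samples were diluted 100-fold in acetonitrile/water (4/1) for C18 HPLC with UV detection at 280 nm.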

A short description of data set [4]: Stability of injectable solution. The data set is classed as physicochemical.
A short description of data set [5]: Tissue distribution in nude mice bearing Calu3 xenograft tumors. The format is in vivo. The note with it: 24 h. In a few lines: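 Nude mice (7–8 weeks) bearing subcutaneous Calu3 xenografts, one per group, received 60 mg/kg by tail vein in Solutol HS15/ethanol/0.9% NaCl. Mice were euthanised at 24 h. Liver, lungs, kidneys, spleen, small intestine and tumour were homogenised in methanol (50 mg/ml) on ice and mixed 1:1 with acetonitrile containing 0.2% formic acid and internal standard. Samples were centrifuged at 4°C and analysed by HPLC/MS.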

The next data set relates to Balb/c mice. Briefly: Acute toxicity study. The format is in vivo.
The subject of the next data set is liver functions. Briefly: Serum liver enzyme levels. The format is in vivo. The note with it: for serum liver enzyme activities: 25 mg/kd/day, each day for 8 days, blood 3 days after last treatment.
A further data set relates to liver. As to the kind of experiment: Histopathological analysis on livers. The format is in vivo. The note with it: 150 mg/kg once, livers harvested 48 h after treatment. A digest of the protocol:
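Mice received a single 150 mg/kg dose of test compound. Livers were harvested at 48 h, sectioned and examined histologically, with two mice per group.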

In data set [6] the test system is H157 cells. The note with it: previous study ref 5; cited from earlier work.
For data set [7], the system named is H460 cells. The note with it: previous study ref 5; cited from earlier work.
In data set [8] the test system is Calu3 cells. The following applies: previous study ref 5; cited from earlier work.
Data set [9] relates to H1299 cells. The following applies: previous study ref 5; cited from earlier work.
The subject of data set [10] is human renal cancer cell line A498 xenograft. The note with it: compared with oncrasin-60 (NSC-741909); cited from earlier work.
For data set [11], the system named is KRAS-mutant lung cancer cell line H157 xenografts. The following applies: cited from earlier work.
The conditions of data set [12]: compared with oncrasin-60 (NSC-741909); cited from earlier work.
The conditions of data set [13]: especially in low-pH conditions; cited from earlier work.
Data set [14] in a line: Release of NSC-743380 from esterified derivatives in PBS. The format is physicochemical. The following applies: PBS pH 7.4, 0.5 mg/ml, 37°C. A digest of the protocol:
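Test compound was made to 0.5 mg/ml in PBS pH 7.4 containing 12% DMSO and 18% acetonitrile (diluted from a DMSO/acetonitrile stock). It was held in a 37°C water bath for up to 24 h. Aliquots were taken at 0–24 h, frozen at −20°C, diluted 50-fold in acetonitrile and run on C18 HPLC (acetonitrile/water gradient, 0.2% formic acid, UV 280 nm). Data come from one of two experiments.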

For data set [15], the system named is H157 cells. As to the kind of experiment: Cell viability, sulforhodamine B assay. The data set is classed as cell-based. The following applies: H157, 3 days after treatment. A digest of the protocol: (§1)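 Human lung cancer cells were treated with a range of test-compound concentrations. Viability was read by sulforhodamine B assay 3 days after treatment. DMSO-treated control cells were set as 100. Values are mean ± SD of quadruplicate wells.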

For data set [16], the system named is H460 cells. As to the kind of experiment: Cell viability, sulforhodamine B assay. The format is cell-based. The following applies: H460, 3 days after treatment. A digest of the protocol:
as §1

In data set [17] the test system is Calu3 cells. As to the kind of experiment: Cell viability, sulforhodamine B assay. The format is cell-based, human. The note with it: Calu3, 3 days after treatment. A digest of the protocol: as §1
The mark [18] stands for this setting: animals treated with oncrasin-266, 60 mg/kg i.v.
Setting [19] is: 150 mg/kg i.p. daily for 3 days, 3 mice/group.
[20] abbreviates: 300 mg/kg i.p. on day 1 and day 2, 3 Balb/c mice/group.
Setting [21] is: 150 mg/kg daily for 3 days, blood on day 6, surviving mice.

Bounds are passed on as bounds.

On to `OCc1cn(Cc2cccc(Cl)c2)c2ccccc12` [NSC-743380], for which the “anticancer activity (cell viability)” value in the data set with H1299 cells [1] is listed as “resistant”. Further, the “stability of powder (remaining)” value in data set [2] (over 14 days) is reported as less than 5%. The “time stable in stock solution” value in [3] (room temperature) is listed as “at least 1 weeks”. The “loss in injectable solution” value in data set [4] (37°C, 7 h) is given as “more than 20%”. Moreover, the “change in injectable solution” value in [4] (room temperature, 7 h) is reported as “little change”. Moreover, the “tissues in which NSC-743380 was detectable” value in data set [5] (setting [18]) is “liver, lungs, kidneys, and subcutaneous tumor tissue”. In addition, in data set [5] (mice treated with NSC-743380, 60 mg/kg i.v.), the “tissues in which NSC-743380 was detected” value was “lungs, intestine, and subcutaneous tumor tissue”. For the same compound, the “survival / death of mice” value with Balb/c mice (setting [19]) is on record as “Two mice in the NSC-743380-treated group died on day 5”; in the data set on Balb/c mice (setting [20]), “All three mice injected with NSC-743380 died on day 3”. Also, in the data set on liver functions, the “serum liver enzyme activities” value was “mostly in normal ranges”. For the same compound, the “blood alanine transaminase (ALT)” value in the data set with liver functions (setting [21]) is “about 1936 Units/L”. In addition, the “histopathological changes in liver” value in the data set on liver is on record as “liver cell damage (necrosis) was obvious”. Further, the “sensitivity of cells to NSC743380 therapy” value in the data set on H157 cells [6] is on record as “highly sensitive”; in the data set with H460 cells [7], “highly sensitive”; in the data set on Calu3 cells [8], “highly sensitive”; with H1299 cells [9], “resistant”. The “anticancer activity in xenograft tumor model” value in data set [10] was “more effective anticancer activity”. Besides, the “in vivo tumor suppression” value in data set [11] is on record as “significant in vivo tumor suppression”. For the same compound, the “maximum tolerated dose / tolerability” value in data set [12] is “much better tolerated”. The “behaviour in solutions with water” value in data set [13] is “tends to form dimers in solutions with water and loses activity”.
Regarding `O=C(CC1CCCCC1)OCc1cn(Cc2cccc(Cl)c2)c2ccccc12` [oncrasin-266, [1-(3-chlorobenzyl)-1H-indol-3-yl]methyl 2-cyclohexylacetate], in data set [14], the “time to complete the release of NSC-743380” value is given as “about 6 hours”. Also, the “anticancer activity (cell viability)” value is “equivalent anticancer activity as NSC743380” in the data set with H157 cells [15], “equivalent anticancer activity as NSC743380” in the data set with H460 cells [16], “equivalent anticancer activity as NSC743380” in the data set on Calu3 cells [17] and “resistant” with H1299 cells [1]. The “time powder stable without detectable changes” value in data set [2] (4°C) and in [2] (room temperature) was “at least 90 days” in each case. For the same compound, the “stability of powder (remaining)” value in [2] (by day 90) is less than 5%. Besides, the “time stable in stock solution” value in [3] (4°C) is reported as “at least 4 weeks”; in data set [3] (room temperature), “at least 2 weeks”. In [4] (injectable solution, 7 hours, 37°C), the “release of NSC-743380 from oncrasin-266” value is “higher than 10%”. For the same compound, the “oncrasin-266 hydrolyzed to release NSC-743380” value in data set [4] (injectable solution, within 7 hours, room temperature) was “about 10%”. In data set [5] (setting [18]), the “oncrasin-266 detected in the liver” value was “high concentration”. For the same compound, the “survival / death of mice” value is “none of the oncrasin-266-treated mice died” in the data set on Balb/c mice (setting [19]); “one died on day 4 and the remaining two survived for at least 2 weeks” in the data set with Balb/c mice (setting [20]). Besides, the tolerability in vivo entry in the data set on Balb/c mice (150-300 mg/kg i.p., mice) is listed as “better tolerated than NSC-743380”. Also, the “serum liver enzyme activities” value in the data set on liver functions is “mostly in normal ranges”. Further, the “blood alanine transaminase (ALT)” value in the data set with liver functions (setting [21]) is listed as “about 115 Units/L”. In addition, the “blood alkaline phosphatase (ALP)” value with liver functions (setting [21]) is recorded as approximately 50 Units/L. In the data set on liver, the “histopathological changes in liver” value is reported as “no obvious changes”.
